Several values for one entry are separate records, joined by “and”; a condition that tells them apart may be missing. Equal entries are not always repeated.
Legend:
Mus musculus [1] = species on record: Mus musculus; assay: Compound was evaluated for anticonvulsant activity against maximal electroshock seizures; format: functional
Procedure, shortened: (§1)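 Male Carworth Farms number-one mice received the compound ip in 30% polyethylene glycol 400 before maximal electroshock testing, at several dose levels. The median effective dose (ED50) was obtained by the graphical method.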

Mus musculus [2] = assay: Compound was evaluated for anticonvulsant activity against subcutaneous pentylenetetrazole-induced convulsions after 30 minutes; C indicates no activity at 300 mg/kg.; format: functional, organism-based; set-up: dose 300 mg/kg
Procedure, shortened: (§2)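 Male Carworth Farms number-one mice were dosed ip in 30% PEG 400, at 30, 100 or 300 mg/kg (sometimes 600 mg/kg). Pentylenetetrazole, 85 mg/kg as a 0.5% solution, was injected subcutaneously in the posterior midline. Protection meant no episode of clonic spasms lasting at least 5 s during a 30-min observation period.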

Mus musculus [3] = assay: Compound was evaluated for anticonvulsant activity against maximal electric shock (MES) induced convulsions after 4 hr at a dose of 300 mg/kg; format: functional
Mus musculus [4] = assay: Compound was evaluated for toxicity by rotarod assay method after 4 hr; C indicates no activity at 300 mg/kg.; format: organism-based; set-up: dose 300 mg/kg; settings: in vivo
Procedure, shortened: (§3)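 Male Carworth Farms number-one mice received test compound intraperitoneally in 30% polyethylene glycol 400 at 30, 100 and 300 mg/kg, with 600 mg/kg in some cases. Neurological deficit was read at 30 min or 4 h after dosing on a 1-in.-diameter knurled plastic rod turning at 6 rpm. Toxicity was scored as failure to stay on the rod for 1 min.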

Mus musculus [5] = assay: Compound was evaluated for toxicity by rotarod assay method after 30 minutes; C indicates no activity at 300 mg/kg.; format: organism-based; set-up: dose 300 mg/kg; settings: in vivo, 0.5 h; procedure, shortened: as §3
Mus musculus [6] = assay: Compound was evaluated for anticonvulsant activity against maximal electric shock (MES) induced convulsions after 30 minutes; C indicates no activity at 300 mg/kg.; format: functional, organism-based; set-up: dose 300 mg/kg
Mus musculus [7] = assay: Compound was evaluated for anticonvulsant activity against subcutaneous pentylenetetrazole-induced convulsions after 4 hr; C indicates no activity at 300 mg/kg.; format: functional, organism-based; set-up: dose 300 mg/kg; procedure, shortened: as §2
Mus musculus [8] = assay: Compound was evaluated for toxicity by rotarod assay method after 4 hr; C is inactive at 300 mg/kg.; format: organism-based; set-up: dose 300 mg/kg; settings: in vivo; procedure, shortened: as §3
Mus musculus [9] = assay: Compound was evaluated for toxicity by rotarod assay method after 30 minutes; C is inactive at 300 mg/kg.; format: organism-based; set-up: dose 300 mg/kg; settings: in vivo, 0.5 h; procedure, shortened: as §3
Mus musculus [10] = assay: Compound was evaluated for anticonvulsant activity against subcutaneous pentylenetetrazole-induced convulsions after 4 hr; C is inactive at 300 mg/kg.; format: functional, organism-based; set-up: dose 300 mg/kg; procedure, shortened: as §2
Mus musculus [11] = assay: Compound was evaluated for anticonvulsant activity against maximal electric shock (MES) induced convulsions after 30 minutes; C is inactive at 300 mg/kg.; format: functional, organism-based; set-up: dose 300 mg/kg
Mus musculus [12] = assay: Compound was evaluated for anticonvulsant activity against maximal electric shock (MES) induced convulsions after 4 hr; C is inactive at 300 mg/kg.; format: functional, organism-based; set-up: dose 300 mg/kg
Mus musculus [13] = assay: Compound was evaluated for anticonvulsant activity against subcutaneous pentylenetetrazole-induced convulsions after 30 minutes;C is inactive at 300 mg/kg.; format: functional, organism-based; set-up: dose 300 mg/kg; procedure, shortened: as §2
Mus musculus [14] = assay: Compound was evaluated for toxicity by rotarod assay method after 30 minutes at a dose of 600 mg/kg; format: organism-based; set-up: dose 600 mg/kg; settings: in vivo, 0.5 h; procedure, shortened: as §3
Mus musculus [15] = assay: Compound was evaluated for anticonvulsant activity against subcutaneous pentylenetetrazole-induced convulsions after 30 minutes; E indicates no activity at 30 mg/kg.; format: functional, organism-based; set-up: dose 30 mg/kg; procedure, shortened: as §2
Mus musculus [16] = assay: Compound was evaluated for anticonvulsant activity against maximal electric shock (MES) induced convulsions after 30 minutes at a dose of 300 mg/kg; format: functional
Mus musculus [17] = assay: Compound was evaluated for toxicity by rotarod assay method after 4 hr; E indicates no activity at 30 mg/kg.; format: organism-based; set-up: dose 30 mg/kg; settings: in vivo; procedure, shortened: as §3
Mus musculus [18] = assay: Compound was evaluated for anticonvulsant activity against subcutaneous pentylenetetrazole-induced convulsions after 4 hr; E indicates no activity at 30 mg/kg.; format: functional, organism-based; set-up: dose 30 mg/kg; procedure, shortened: as §2
Mus musculus [19] = assay: Compound was evaluated for anticonvulsant activity against maximal electric shock (MES) induced convulsions after 4 hr; E indicates no activity at 30 mg/kg.; format: functional, organism-based; set-up: dose 30 mg/kg
Mus musculus [20] = assay: Compound was evaluated for anticonvulsant activity against maximal electric shock (MES) induced convulsions after 30 minutes at a dose of 30 mg/kg; format: functional
Mus musculus [21] = assay: Compound was evaluated for toxicity by rotarod assay method after 30 minutes at a dose of 100 mg/kg; format: organism-based; set-up: dose 100 mg/kg; settings: in vivo, 0.5 h; procedure, shortened: as §3
Mus musculus [22] = assay: Compound was evaluated for anticonvulsant activity against maximal electric shock (MES) induced convulsions after 4 hr at a dose of 100 mg/kg; format: functional
Mus musculus [23] = assay: Compound was evaluated for anticonvulsant activity against subcutaneous pentylenetetrazole-induced convulsions after 4 hr; D indicates no activity at 100 mg/kg; format: functional, organism-based; set-up: dose 100 mg/kg; procedure, shortened: as §2
[24] = Protective index is the ratio of TD50 to ED50; format: ADME
Procedure, shortened: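 Protective index was calculated as rotorod TD50 divided by anti-MES ED50. Both were graphical median doses from ip dosing in 30% PEG 400 in male Carworth Farms mice.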

[25] = Compound was evaluated for anticonvulsant activity by rotarod procedure; format: ADME, organism-based; settings: mouse, in vivo
Procedure, shortened: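 Male Carworth Farms mice were dosed ip in 30% PEG 400 and then placed on a knurled plastic rod 1 in. in diameter, rotating at 6 rpm. Neurotoxicity was failure to stay on the rod for 1 min. TD50 was derived graphically.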

Mus musculus [26] = species on record: Mus musculus; assay: Compound was evaluated for anticonvulsant activity against maximal electric shock induced seizures; format: functional; procedure, shortened: as §1
Mus musculus [27] = assay: Compound was evaluated for anticonvulsant activity against subcutaneous pentylenetetrazole-induced convulsions after 30 minutes; D indicates no activity at 100 mg/kg; format: functional, organism-based; set-up: dose 100 mg/kg; procedure, shortened: as §2
Mus musculus [28] = assay: Compound was evaluated for toxicity by rotarod assay method after 4 hr at a dose of 100 mg/kg; format: organism-based; set-up: dose 100 mg/kg; settings: in vivo; procedure, shortened: as §3
[29] = Lethal dose was evaluated in mice; format: toxicity, organism-based; settings: mouse, in vivo
Mus musculus [30] = species on record: Mus musculus; assay: Hypnotic dose was evaluated in mice; format: functional
Mus musculus [31] = assay: Compound was evaluated for anticonvulsant activity against maximal electric shock (MES) induced convulsions after 4 hr; C indicates no activity at 300 mg/kg.; format: functional, organism-based; set-up: dose 300 mg/kg
Mus musculus [32] = assay: Compound was evaluated for anticonvulsant activity against subcutaneous pentylenetetrazole-induced convulsions after 4 hr at a dose of 100 mg/kg; format: functional; procedure, shortened: as §2
Mus musculus [33] = assay: Compound was evaluated for anticonvulsant activity against maximal electric shock (MES) induced convulsions after 30 minutes;C is inactive at 300 mg/kg.; format: functional, organism-based; set-up: dose 300 mg/kg
Mus musculus [34] = assay: Compound was evaluated for toxicity by rotarod assay method after 30 minutes;C is inactive at 300 mg/kg.; format: organism-based; set-up: dose 300 mg/kg; settings: in vivo, 0.5 h; procedure, shortened: as §3
Mus musculus [35] = assay: Compound was evaluated for anticonvulsant activity against subcutaneous pentylenetetrazole-induced convulsions after 30 minutes;C indicates no activity at 300 mg/kg.; format: functional, organism-based; set-up: dose 300 mg/kg; procedure, shortened: as §2
Mus musculus [36] = assay: Compound was evaluated for toxicity by rotarod assay method after 4 hr at a dose of 300 mg/kg; format: organism-based; set-up: dose 300 mg/kg; settings: in vivo; procedure, shortened: as §3

CN(C)c1ccc(C(=O)NCc2ccccc2)cc1
ED50 (Mus musculus [1]): 233 mg/kg | Activity (Mus musculus [2]): No activity at 300 mg/kg | Activity (Mus musculus [3]): 2 | Toxicity (Mus musculus [4]): No activity at 300 mg/kg | Toxicity (Mus musculus [5]): No activity at 300 mg/kg | Activity (Mus musculus [6]): No activity at 300 mg/kg | Activity (Mus musculus [7]): No activity at 300 mg/kg

CCOC(=O)Nc1ccc(C(=O)NC(C)c2ccccc2)cc1 (centres undefined)
Toxicity (Mus musculus [8]): No activity at 300 mg/kg | Toxicity (Mus musculus [9]): No activity at 300 mg/kg | Activity (Mus musculus [10]): No activity at 300 mg/kg | Activity (Mus musculus [11]): No activity at 300 mg/kg | Activity (Mus musculus [12]): No activity at 300 mg/kg | Activity (Mus musculus [13]): No activity at 300 mg/kg

CC(NCc1ccccc1N)c1ccccc1 (centres undefined)
Toxicity (Mus musculus [14]): 1 | Activity (Mus musculus [15]): No activity at 30 mg/kg | Activity (Mus musculus [16]): 2 | Toxicity (Mus musculus [17]): No activity at 30 mg/kg | Activity (Mus musculus [18]): No activity at 30 mg/kg | Activity (Mus musculus [19]): No activity at 30 mg/kg

CNCc1ccc(C(=O)NC(C)c2ccccc2)cc1 (centres undefined)
Activity (Mus musculus [20]): 4 | Toxicity (Mus musculus [21]): 3 | Activity (Mus musculus [22]): 3 | Activity (Mus musculus [23]): No activity at 100 mg/kg | selectivity ratio ([24]; read-out: Protective index): 1.66 | TD50 [25]: 22.4 mg/kg | ED50 (Mus musculus [26]): 13.5 mg/kg | Activity (Mus musculus [27]): No activity at 100 mg/kg | Toxicity (Mus musculus [28]): 3

CC(NC(=O)c1ccc(N)cc1)c1ccccc1 (centres undefined)
LD50 [29]: 718 mg/kg | HD50 (Mus musculus [30]): 461.76 mg/kg | Protective index [24]: 9.5 and 4.1

COc1ccc(C(C)NC(=O)c2ccc(N)cc2)cc1 (centres undefined)
Activity (Mus musculus [2]): No activity at 300 mg/kg | Toxicity (Mus musculus [4]): No activity at 300 mg/kg | Activity (Mus musculus [31]): No activity at 300 mg/kg | Toxicity (Mus musculus [5]): No activity at 300 mg/kg | Activity (Mus musculus [6]): No activity at 300 mg/kg | Activity (Mus musculus [32]): 3

CC(NC(=O)c1ccccc1)c1ccccc1 (centres undefined)
Toxicity (Mus musculus [8]): No activity at 300 mg/kg | Activity (Mus musculus [33]): No activity at 300 mg/kg | Toxicity (Mus musculus [34]): No activity at 300 mg/kg | Activity (Mus musculus [10]): No activity at 300 mg/kg | Activity (Mus musculus [12]): No activity at 300 mg/kg | Activity (Mus musculus [13]): No activity at 300 mg/kg

CC(NC(=O)c1ccc(N)cc1)c1ccc(F)cc1 (centres undefined)
Activity (Mus musculus [35]): No activity at 300 mg/kg | Activity (Mus musculus [22]): 3 | Activity (Mus musculus [16]): 2 | Toxicity (Mus musculus [5]): No activity at 300 mg/kg | Toxicity (Mus musculus [36]): 2 | Activity (Mus musculus [7]): No activity at 300 mg/kg
